Measurements taken from ChEMBL document CHEMBL4359813, “Synthesis and antimycobacterial activity of imidazo[1,2-b][1,2,4,5]tetrazines” (2019).
Converted amounts (≈) assume the structure as drawn. The source made the active and inactive calls. The rule behind the calls is not given here.

Key:
[1] = system: Mycolicibacterium smegmatis; assay: Antimycobacterial activity against Mycobacterium smegmatis atR33 in liquid medium after 48 hrs by two-fold serial dilution method; type: functional; conditions: atR33, 48 h
How it was run: (§1)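 M. smegmatis resistant mutants were isolated on M290 agar containing 3.5-4× MIC of the test compound at 30°C and resistance was reconfirmed. MIC was then run in Lemco-Tw broth (Tween-80 0.05%). An overnight culture was diluted 1:200, and two-fold serial dilutions in DMSO were added. Plates were incubated at 37°C and 250 rpm for 48 h. MIC was read as the lowest concentration with no visible growth.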

[2] = system: Mycolicibacterium smegmatis; assay: Antimycobacterial activity against Mycobacterium smegmatis atR10 assessed as decrease in drug resistance development at 100 nmol/disc after 2 to 3 days by paper disc method; type: functional, organism-based
How it was run: (§2)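 Mutant M. smegmatis strains were grown in Middlebrook 7H9/OADC/Tween/glycerol to OD600 1.2. Cultures were diluted 1:9:10 (culture:water:M290) and overlaid on M290 agar. Commercial or impregnated paper discs were applied and plates incubated 2–3 days at 37 °C. Inhibition halos were measured to 1 mm, run in triplicate, mean ± SD.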

[3] = system: Mycolicibacterium smegmatis; assay: Antimycobacterial activity against Mycobacterium smegmatis atR19 in liquid medium after 48 hrs by two-fold serial dilution method; type: functional; conditions: atR19, 48 h; how it was run: as §1
[4] = system: Mycolicibacterium smegmatis; assay: Antimycobacterial activity against Mycobacterium smegmatis atR33 assessed as decrease in drug resistance development at 100 nmol/disc after 2 to 3 days by paper disc method; type: functional, organism-based; how it was run: as §2
[5] = system: Mycolicibacterium smegmatis; assay: Antimycobacterial activity against Mycobacterium smegmatis atR1 in liquid medium after 48 hrs by two-fold serial dilution method; type: functional; conditions: atR1, 48 h; how it was run: as §1
[6] = system: Mycolicibacterium smegmatis; assay: Antimycobacterial activity against Mycobacterium smegmatis atR19 assessed as decrease in drug resistance development at 100 nmol/disc after 2 to 3 days by paper disc method; type: functional, organism-based; how it was run: as §2
[7] = system: Mycolicibacterium smegmatis; assay: Antimycobacterial activity against Mycobacterium smegmatis atR10 in liquid medium after 48 hrs by two-fold serial dilution method; type: functional; conditions: atR10, 48 h; how it was run: as §1
[8] = system: Mycolicibacterium smegmatis MC2 155; assay: Inhibition of STPK in Mycobacterium smegmatis MC2 155 expressing aminoglycoside phophotransferase-8 assessed as growth inhibition at 50 nmol/disk after 18 hrs in presence of kanamycin by paper disk method
[9] = system: Mycolicibacterium smegmatis; assay: Antimycobacterial activity against Mycobacterium smegmatis atR17 in liquid medium after 48 hrs by two-fold serial dilution method; type: functional; conditions: atR17, 48 h; how it was run: as §1
[10] = system: Mycolicibacterium smegmatis; assay: Antimycobacterial activity against Mycobacterium smegmatis atR40 in liquid medium after 48 hrs by two-fold serial dilution method; type: functional; conditions: atR40, 48 h; how it was run: as §1
[11] = system: Mycolicibacterium smegmatis; assay: Antimycobacterial activity against Mycobacterium smegmatis atR14 in liquid medium after 48 hrs by two-fold serial dilution method; type: functional; conditions: atR14, 48 h; how it was run: as §1
[12] = system: Mycolicibacterium smegmatis; assay: Antimycobacterial activity against Mycobacterium smegmatis atR9 assessed as decrease in drug resistance development at 100 nmol/disc after 2 to 3 days by paper disc method; type: functional, organism-based
How it was run: (§3)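 Drug-resistant M. smegmatis mc2 155 mutants, isolated on M290 agar with 3.5-4× MIC of compound and resistance re-confirmed, grown in Middlebrook 7H9 (OADC, 0.1% Tween-80, 0.4% glycerol) to OD600 1.2. Diluted 1:9:10 culture:water:M290 and poured as top layer on M290 agar. Impregnated paper discs applied; 37 °C for 2–3 days. Halos measured to nearest 1 mm; triplicates, mean ± SD versus control strain.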

[13] = system: Mycolicibacterium smegmatis; assay: Antimycobacterial activity against Mycobacterium smegmatis atR2 assessed as decrease in drug resistance development at 100 nmol/disc after 2 to 3 days by paper disc method; type: functional, organism-based; how it was run: as §2
[14] = system: Mycolicibacterium smegmatis; assay: Antimycobacterial activity against Mycobacterium smegmatis atR2 in liquid medium after 48 hrs by two-fold serial dilution method; type: functional; conditions: atR2, 48 h; how it was run: as §1
[15] = system: Mycolicibacterium smegmatis; assay: Antimycobacterial activity against Mycobacterium smegmatis atR8 in liquid medium after 48 hrs by two-fold serial dilution method; type: functional; conditions: atR8, 48 h; how it was run: as §1
[16] = system: Mycolicibacterium smegmatis; assay: Antimycobacterial activity against Mycobacterium smegmatis atR17 assessed as decrease in drug resistance development at 100 nmol/disc after 2 to 3 days by paper disc method; type: functional, organism-based; how it was run: as §2
[17] = system: Mycolicibacterium smegmatis; assay: Antimycobacterial activity against Mycobacterium smegmatis MC2 155 in liquid medium after 48 hrs by two-fold serial dilution method; type: functional; conditions: MC2 155, 48 h
How it was run: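 M. smegmatis mc2 155 grown overnight in Lemco-Tw broth, diluted 1:200 in fresh broth. […] Top wells could carry 4% DMSO. Incubated 48 h at 37 °C with shaking at 250 rpm. MIC is the lowest concentration with no visible growth.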

[18] = system: Mycolicibacterium smegmatis; assay: Antimycobacterial activity against Mycobacterium smegmatis atR11 assessed as decrease in drug resistance development at 100 nmol/disc after 2 to 3 days by paper disc method; type: functional, organism-based; how it was run: as §2
[19] = system: Mycobacterium tuberculosis; assay: Antimycobacterial activity against Mycobacterium tuberculosis H37Rv in liquid medium; type: functional
How it was run: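 M. tuberculosis H37Rv; MIC determined in liquid medium on the automated Bactec MGIT 960 system.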

[20] = system: Mycolicibacterium smegmatis; assay: Antimycobacterial activity against Mycobacterium smegmatis atR14 assessed as decrease in drug resistance development at 100 nmol/disc after 2 to 3 days by paper disc method; type: functional, organism-based; how it was run: as §2
[21] = system: Mycolicibacterium smegmatis; assay: Antimycobacterial activity against Mycobacterium smegmatis atR9 in liquid medium after 48 hrs by two-fold serial dilution method; type: functional; conditions: atR9, 48 h; how it was run: as §1
[22] = system: Mycolicibacterium smegmatis; assay: Antimycobacterial activity against Mycobacterium smegmatis atR37 in liquid medium after 48 hrs by two-fold serial dilution method; type: functional; conditions: atR37, 48 h; how it was run: as §1
[23] = system: Mycolicibacterium smegmatis; assay: Antimycobacterial activity against Mycobacterium smegmatis atR11 in liquid medium after 48 hrs by two-fold serial dilution method; type: functional; conditions: atR11, 48 h; how it was run: as §1
[24] = system: Mycolicibacterium smegmatis; assay: Antimycobacterial activity against Mycobacterium smegmatis atR40 assessed as decrease in drug resistance development at 100 nmol/disc after 2 to 3 days by paper disc method; type: functional, organism-based; how it was run: as §3
[25] = system: Mycolicibacterium smegmatis; assay: Antimycobacterial activity against Mycobacterium smegmatis MC2 155 in solid medium by two-fold serial dilution method; type: functional
How it was run: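 M290 soybean-casein agar plates carried two-fold compound dilutions, 8–64 or 8–128 µg/ml, some with extra 20 or 25 µg/ml plates.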

[26] = system: Mycolicibacterium smegmatis; assay: Antimycobacterial activity against Mycobacterium smegmatis atR37 assessed as decrease in drug resistance development at 100 nmol/disc after 2 to 3 days by paper disc method; type: functional, organism-based; how it was run: as §3
[27] = system: Mycolicibacterium smegmatis; assay: Antimycobacterial activity against Mycobacterium smegmatis atR8 assessed as decrease in drug resistance development at 100 nmol/disc after 2 to 3 days by paper disc method; type: functional, organism-based; how it was run: as §3
[28] = system: Mycolicibacterium smegmatis; assay: Antimycobacterial activity against Mycobacterium smegmatis atR1 assessed as decrease in drug resistance development at 100 nmol/disc after 2 to 3 days by paper disc method; type: functional, organism-based; how it was run: as §2
[29] = system: Mycolicibacterium smegmatis MC2 155; assay: Inhibition of STPK in Mycobacterium smegmatis MC2 155 expressing aminoglycoside phophotransferase-8 assessed as growth inhibition at 25 nmol/disk after 18 hrs in presence of kanamycin by paper disk method
[30] = system: Mycolicibacterium smegmatis; assay: Antimycobacterial activity against Mycobacterium smegmatis atR17 assessed as decrease in drug resistance development at 5 ug/disc after 2 to 3 days by paper disc method; type: functional, organism-based; how it was run: as §2
[31] = system: Mycolicibacterium smegmatis; assay: Antimycobacterial activity against Mycobacterium smegmatis atR33 assessed as decrease in drug resistance development at 5 ug/disc after 2 to 3 days by paper disc method; type: functional, organism-based; how it was run: as §3
[32] = system: Mycolicibacterium smegmatis; assay: Antimycobacterial activity against Mycobacterium smegmatis atR37 assessed as decrease in drug resistance development at 5 ug/disc after 2 to 3 days by paper disc method; type: functional, organism-based; how it was run: as §3
[33] = system: Mycolicibacterium smegmatis; assay: Antimycobacterial activity against Mycobacterium smegmatis atR40 assessed as decrease in drug resistance development at 5 ug/disc after 2 to 3 days by paper disc method; type: functional, organism-based; how it was run: as §3
[34] = system: Mycolicibacterium smegmatis; assay: Antimycobacterial activity against Mycobacterium smegmatis atR14 assessed as decrease in drug resistance development at 5 ug/disc after 2 to 3 days by paper disc method; type: functional, organism-based; how it was run: as §2
[35] = system: Mycolicibacterium smegmatis; assay: Antimycobacterial activity against Mycobacterium smegmatis atR11 assessed as decrease in drug resistance development at 5 ug/disc after 2 to 3 days by paper disc method; type: functional, organism-based; how it was run: as §2
[36] = system: Mycolicibacterium smegmatis; assay: Antimycobacterial activity against Mycobacterium smegmatis atR1 assessed as decrease in drug resistance development at 5 ug/disc after 2 to 3 days by paper disc method; type: functional, organism-based; how it was run: as §2
[37] = system: Mycolicibacterium smegmatis; assay: Antimycobacterial activity against Mycobacterium smegmatis atR19 assessed as decrease in drug resistance development at 5 ug/disc after 2 to 3 days by paper disc method; type: functional, organism-based; how it was run: as §2
[38] = system: Mycolicibacterium smegmatis; assay: Antimycobacterial activity against Mycobacterium smegmatis atR8 assessed as decrease in drug resistance development at 5 ug/disc after 2 to 3 days by paper disc method; type: functional, organism-based; how it was run: as §3
[39] = system: Mycolicibacterium smegmatis MC2 155; assay: Inhibition of STPK in Mycobacterium smegmatis MC2 155 expressing aminoglycoside phophotransferase-8 assessed as growth inhibition at 350 microg/disk after 18 hrs by paper disk method
[40] = system: Mycolicibacterium smegmatis; assay: Antimycobacterial activity against Mycobacterium smegmatis atR2 assessed as decrease in drug resistance development at 5 ug/disc after 2 to 3 days by paper disc method; type: functional, organism-based; how it was run: as §2
[41] = system: Mycolicibacterium smegmatis; assay: Antimycobacterial activity against Mycobacterium smegmatis atR10 assessed as decrease in drug resistance development at 5 ug/disc after 2 to 3 days by paper disc method; type: functional, organism-based; how it was run: as §2

Structure (SMILES): Cc1cn(-c2nnc3ncc(SC(C)C)n3n2)cn1
- MIC [1]: 128 µg/mL (≈ 465 µM)
- Activity [2]: inactive
- MIC [3]: 128 µg/mL (≈ 465 µM)
- Activity [4]: inactive
- MIC [5]: 128 µg/mL (≈ 465 µM)
- Activity [6]: inactive
- MIC [7]: 256 µg/mL (≈ 930 µM)
- inhibition zone (IZ) [8]: 13 mm
- MIC [9]: 128 µg/mL (≈ 465 µM)
- MIC [10]: 128 µg/mL (≈ 465 µM)
- MIC [11]: 128 µg/mL (≈ 465 µM)
- Activity [12]: inactive
- Activity [13]: Active
- MIC [14]: 128 µg/mL (≈ 465 µM)
- MIC [15]: 256 µg/mL (≈ 930 µM)
- Activity [16]: inactive
- MIC [17]: 232 µM (≈ 64 µg/mL)
- Activity [18]: inactive
- MIC [19]: 90.8 µM (≈ 25 µg/mL)
- Activity [20]: inactive
- MIC [21]: 128 µg/mL (≈ 465 µM)
- MIC [22]: 128 µg/mL (≈ 465 µM)
- MIC [23]: 256 µg/mL (≈ 930 µM)
- Activity [24]: inactive
- MIC [25]: 90.8 µM (≈ 25 µg/mL)
- Activity [26]: Active
- Activity [27]: inactive
- Activity [28]: inactive

Structure (SMILES): CC(C)Sc1cnc2nnc(-n3ccnc3)nn12
- inhibition zone (IZ) [29]: 13.8 mm

Structure (SMILES): NC[C@H]1O[C@H](O[C@H]2[C@H](O)[C@@H](O[C@H]3O[C@H](CO)[C@@H](O)[C@H](N)[C@H]3O)[C@H](N)C[C@@H]2N)[C@H](O)[C@@H](O)[C@@H]1O
- Activity [30]: Active
- Activity [31]: Active
- Activity [32]: Active
- Activity [33]: Active
- Activity [34]: Active
- Activity [35]: Active
- Activity [36]: Active
- Activity [37]: Active
- Activity [38]: Active
- inhibition zone (IZ) [39]: 9.3 mm
- Activity [40]: Active
- Activity [41]: Active
